In brackets after ≈: the same amount, converted by molar mass.
Columns and labels:
[1] = Partition coefficient log P by shake flask method; format: physicochemical; details: octanol/water
In short: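 Shake flask in n-octanol/phosphate buffer pH 7.4. Compound-saturated octanol shaken with an equal volume of buffer for 24 h at 25 °C, then left 30 min to separate. Both phases quantified by UV against calibration plots.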

[2] = Aqueous solubility at pH. 4; format: physicochemical
[3] = Chemical stability assessed as half life of hydrolysis at pH 2; format: physicochemical; details: buffer
In short: (§1)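 Compound dissolved in preheated HCl buffer pH 2 or isotonic phosphate buffer pH 7.4 and held at 37 °C. Pseudo-first-order rate constants taken from semilog plots of concentration versus time.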

[4] = Chemical stability assessed as half life of hydrolysis at pH 7.4; format: physicochemical; details: buffer; in short: as §1
[5] = Stability in presence of 80% human plasma assessed as half life; format: ADME, cell-free
In short: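 Citrated human plasma diluted 4:1 with isotonic phosphate buffer pH 7.4 (80% plasma), preheated, shaken at 37 °C. Compound added from a 1 mg/ml stock; samples at intervals diluted and read at 253 nm for released BPA. Rate constant and t½ taken from the linear part of the log BPA concentration versus time plot.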

[6] = Antioxidant activity in stomach assessed as superoxide dismutase activity measured per mg of protein (RVb = 325.40 +/- 69 U); format: functional
[7] = Antioxidant activity in stomach assessed as catalase activity measured per mg of protein (RVb = 28.38 +/- 2.85 U); format: functional
[8] = Antioxidant activity in stomach assessed as lipid peroxidation measured per mg of protein (RVb = 4.61 +/- 1.28 nmole); format: functional, tissue-based
[9] = Antioxidant activity in stomach assessed as myeloperoxidase activity relative to control; format: functional
In short: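 Stomach homogenate from ulcer-study rats (0.01 M phosphate buffer), spun 10,000 rpm, 10 min, 10 °C. Supernatant mixed with o-phenylenediamine (660 µg/ml) and started with 300 mM H2O2; A492 read every 30 s for 5 min. ΔOD/min expressed as % of control activity.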

[10] = system: Mus musculus; assay: Analgesic activity in mouse assessed as inhibition of acetic acid-induced writhing at 10 mg/kg, po relative to control; format: functional
In short: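 Male LACCA mice (25–35 g), fasted overnight, dosed orally in 0.5% CMC (0.1 ml/10 g) 1 h before 1% acetic acid, 10 ml/kg i.p. Writhes counted over 20 min starting 3 min post-challenge. % inhibition = (1 − Nt/Nc) × 100 versus vehicle controls. Mean ± SE of five experiments.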

[11] = system: Rattus norvegicus; assay: Toxicity in Sprague-Dawley rat assessed as ulcer index at dose molar equivalent to 54 mg/kg, po; format: organism-based; design: dose 54 mg/kg, route oral; details: in vivo
In short: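 Overnight-fasted Sprague-Dawley rats given oral doses equimolar to BPA 54 mg/kg; vehicle controls. Killed 4 h after dosing; stomachs opened along greater curvature, saline-washed and scored: 0 none, 1 punctiform <1 mm, 3 filiform <5 mm, 4 punctiform >1 mm or filiform >5 mm. Mean ± SE of five experiments.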

[12] = system: Rattus norvegicus; assay: Antiinflammatory activity in Sprague-Dawley rat assessed as reduction in carrageenan-induced paw edema at dose molar equivalent to 15 mg/kg, po after 4 hrs (RVb = 78.4+/- 2.53%); design: scale not given: the % may be the effect or the level left
[13] = system: Rattus norvegicus; assay: Antiinflammatory activity in Sprague-Dawley rat assessed as reduction in carrageenan-induced paw edema at dose molar equivalent to 15 mg/kg, po after 5 hrs (RVb = 65.2+/- 1.96%); design: scale not given: the % may be the effect or the level left
[14] = system: Rattus norvegicus; assay: Antiinflammatory activity in Sprague-Dawley rat assessed as reduction in carrageenan-induced paw edema at dose molar equivalent to 15 mg/kg, po after 2 hrs (RVb = 68.8 +/- 2.06%); design: scale not given: the % may be the effect or the level left
[15] = system: Rattus norvegicus; assay: Antiinflammatory activity in Sprague-Dawley rat assessed as reduction in carrageenan-induced paw edema at dose molar equivalent to 15 mg/kg, po after 3 hrs (RVb = 81.1+/- 2.43 %); design: scale not given: the % may be the effect or the level left

## COc1cc(OC)c2c(=O)c(OC(=O)Cc3ccc(-c4ccccc4)cc3)c(-c3ccc(OC)c(OC)c3)oc2c1
[1]
  logP: 3.95
[2]
  solubility: 14.5 µg/mL (≈ 26.2 µM)
[3]
  half-life: > 100 h
[4]
  half-life: > 38 h
[5]
  half-life: 0.33 h
[6]
  Activity: 223 U/mg protein
[7]
  Activity: 22.4 U/mg protein
[8]
  Activity: 6.42 nM
[9]
  Activity: 118.93%
[10]
  inhibition in vivo at 10 mg/kg: 62.4%
[11]
  UI: 0.45
[12]
  Activity: 31.6%
[13]
  Activity: 33.1%
[14]
  Activity: 34.2%
[15]
  Activity: 37.5%

## O=C(O)Cc1ccc(-c2ccccc2)cc1 [FELBINAC]
[6]
  Activity: 26.2 U/mg protein
[7]
  Activity: 3.52 U/mg protein
[8]
  Activity: 22.6 nM
[9]
  Activity: 238.47%
[10]
  inhibition in vivo at 10 mg/kg: 68.6%
[11]
  UI: 6.2
[12]
  Activity: 25.2%
[13]
  Activity: 29.1%
[14]
  Activity: 26.9%
[15]
  Activity: 26.5%
